High-throughput results from PubChem.
PGC1a acetyl inh: inhibitors of PGC1a acetylation signal, primary screen, cell-based, U2OS, AlphaScreen, inhibitor mode. AlphaScreen anti-acetyl-lysine; with virally co-expressed GCN5 acetyltransferase. inhibition, % at 15.6 µM. 350,000 tested, 0.17% active;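 active = every replicate shows inhibition of at least 40%; inconclusive = mean inhibition at least 40% but some replicate below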;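 also: 0% = neutral control wells and 100% = positive control wells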
FN deposit inh: inhibitors of fibronectin matrix deposition, primary screen, AH1F cells, Alexa488-fibronectin fluorescence, plate reader. 350,000 tested, 0.086% active. AH1F fibroblasts, overnight. inhibition, % at 12.6 µM;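 active = mean inhibition across replicates of 30% or more, regardless of how many single replicates reach that level; inconclusive = mean under 30% yet at least half of replicates reach 30%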;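 also: positive control wells lacked labelled fibronectin entirely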
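Assay system: AH1F fibroblast monolayer, labelled fibronectin deposition. Amount: 10000 cells per well. Also added: labelled fibronectin 24 nM. Compound: single-point pinned compound. Incubation: cell attachment 1 h, compound and FN exposure overnight. Detection: fluorescence after three HBSS washes, excitation 485 nm, emission 525 nm. Read-out: inhibition of fibronectin deposition signal.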
HIV Env fusion: inhibitors of HIV-1 Env-driven cell-cell fusion, primary screen, HeLa-JRFL effector, CEM21 target cells, luciferase; inhibition, % at 12.3 µM; 360,000 tested, 1.1% active; AID 651610, 2012;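 active = mean replicate inhibition score of at least 50 and every replicate individually at or above 50; inconclusive = only one of the two criteria met; inactive = mean below 50 and not all replicates reaching 50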;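 also: 0% = plate neutral controls and 100% = maraviroc near 300 nM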
PglD inh: C. jejuni PglD acetyltransferase inhibitors, primary screen, biochemical, DTNB colorimetric, single point; inhibition, % at 12.5 µM; AID 602405, 2012; purified PglD enzyme, DTNB colorimetric CoA detection; UDP-N-acetylbacillosamine N-acetyltransferase PglD (Campylobacter jejuni); 360,000 tested, 0.098% active; in the data active = inhibition above about 16%, passing the limit was not always enough; inconclusive = no clear call, values can overlap the other calls
rRNA inh HTS: reduced GFP signal of wild-type E. coli, primary screen, bacterial rRNA inhibitor project, GFP/RFP fluorescence, OD600, single point; E. coli WT GFP vs humanized-ribosome RFP mutants, 24 h; stronger effect = lower value; DMSO median 0, no signal -100; GFP signal change (wild-type ribosome), % (concentration not given with the values); 350,000 tested, 1.6% active; AID 720706, 2013;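 active = significant combined selectivity score with lowered wild-type GFP, culture density cut under 30%, mutant RFP and density less affected; inactive = any of these conditions unmet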
DENV2 CPE: inhibitors of DENV2 cytopathic effect, primary screen, cell-based, plate reader, single concentration | 350,000 tested, 1.7% active | DENV2-infected cells, cytopathic effect rescue | AID 651640, 2012 | CPE inhibition, % at 9.99 µM; in the data active = CPE inhibition above about 20%, passing the limit was not always enough; inconclusive = no clear call, values can overlap the other calls; tested in BHK-21 cells;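 also: 0% = median of neutral control wells and 100% = median of positive control wells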
Numbers without * were called inactive; ? = inconclusive; · = no result shown; ! = repeats disagree; [ ] = dose if it differs, or a comment. Sampled rows, rich in hits. Any-hit rate of the full collection: about 3.5%.

SMILES	PGC1a acetyl inh	FN deposit inh	HIV Env fusion	PglD inh	rRNA inh HTS	DENV2 CPE
Cc1cc2nc(-c3ccc[nH]c3=O)n(Cc3cccc(F)c3)c2cc1C	5	4	5	-2	-7	3
COCC#Cc1cnc2c(c1)C(=O)N([C@H](C)CO)C[C@@H](C)[C@H](CN(C)Cc1ccccc1F)O2	3	-10	16[16.7 µM]	·	1	·
C[C@@H]1CN([C@@H](C)CO)C(=O)c2cc(C#CCN(C)C)cnc2O[C@@H]1CN(C)Cc1ccc(F)cc1	2	3	-5[16.7 µM]	-1	1	-2
C[C@@H]1CN([C@@H](C)CO)C(=O)c2cc(NS(=O)(=O)c3ccccc3)ccc2O[C@H]1CN(C)Cc1ccc(Oc2ccccc2)cc1	-4	·	94*[16.7 µM]	-1	6	·
COc1ccc(CN(C)C[C@@H]2Oc3ccc(NS(=O)(=O)c4ccc(F)cc4)cc3CC(=O)N([C@H](C)CO)C[C@@H]2C)cc1	6	-10	·	-1	0	23*
COCCNc1nc(Nc2ccccc2Cl)c2sccc2n1	·	2	-71	4	-10	38*
C[C@H]1CN([C@@H](C)CO)C(=O)CCCn2cc(nn2)CO[C@H]1CN(C)S(=O)(=O)c1ccc2c(c1)OCCCO2	5	-6	·	2	3	31*
C[C@@H]1CN([C@H](C)CO)S(=O)(=O)c2ccc(-c3cccnc3)cc2O[C@H]1CN(C)C(=O)CN(C)C	10	3	-9[16.7 µM]	0	3	-5
O=C(Cc1ccccn1)NCC[C@H]1CC[C@@H](NC(=O)c2ccccc2F)[C@@H](CO)O1	1	-25	10[16.7 µM]	3	2	40*
CN1[C@@H]2Cn3c(ccc(-c4ccncc4)c3=O)[C@H]1[C@@H](C(=O)N1CCC(Cc3ccccc3)CC1)[C@@H]2CO	·	8	12[16.7 µM]	-4	-1	-6
Cn1ncc(Cl)c1C(=O)N1CCN(c2ccc(F)cc2)CC1	0	4	-14	-1	3	50*
C[C@H](CO)N1C[C@H](C)[C@@H](CN(C)Cc2ccccc2)OCCCC[C@H](C)Oc2ccc(NC(=O)c3ccccc3)cc2C1=O	-19	1	7[16.7 µM]	4	-2	-11
C[C@@H]1CN([C@H](C)CO)C(=O)c2cc(NC(=O)Cc3cn(C)c4ccccc34)ccc2O[C@H]1CN(C)Cc1ccncc1	-8	·	-5[16.7 µM]	5	-1	0
O=C(O)C[C@H]1C[C@H]2c3cc(NS(=O)(=O)c4ccc(F)cc4)ccc3O[C@H]2[C@H](CO)O1	8	·	·	·	11	-5
Cc1ccc(NC2CCCN(C(=O)c3ccoc3)C2)cc1C (stereo not given)	0	2	1	-6	0	0
O=C(C[C@@H]1C=C[C@H](NS(=O)(=O)c2ccc(F)cc2)[C@H](CO)O1)NCCc1ccncc1	-1	·	-16[16.7 µM]	-3	1	14
CCN(CC)S(=O)(=O)c1ccc(OC(C)C)c(NC(=O)c2c3c(nc4ccccc24)CCN(Cc2ccccc2)C3)c1	-1	-1	59*	-4	-5	-9
COc1ccc(NC(=O)/C(Cl)=C(/Cl)S(=O)Cc2ccc(Cl)cc2)cn1 (stereo not given)	100*	55*	4	·	-27	-3
NS(=O)(=O)c1ccc(CCNc2ncnc3sccc23)cc1	12	-6	49*	·	·	·
CC(C)N(Cc1nc(-c2ccccc2)no1)C(=O)CN(C)S(=O)(=O)c1ccc(Br)cc1	2	·	70*	0	·	·
COc1ccccc1-c1cnc2c(c1)C(=O)N([C@@H](C)CO)C[C@H](C)[C@@H](CN(C)Cc1cccc(F)c1)O2	-31	-4	-1[16.7 µM]	0	2	-7
COc1ccc(NC(=O)Nc2ccc3c(c2)C(=O)N([C@@H](C)CO)C[C@@H](C)[C@@H](CN(C)Cc2ccc(C(F)(F)F)cc2)OCCCC[C@H](C)O3)cc1	-15	0	9[16.7 µM]	-3	3	-4
COc1ccc([C@@H]2[C@@H]3C(=O)N(C(C)(C)C)C(=O)[C@@H]3[C@]3(Cc4ccccc4)C(=O)N(c4ccc(C(F)(F)F)cc4)C(=O)N23)cc1	3	-4	42	-3	6	-3
O=C(NCc1cccnc1)c1ccc(COc2ccccc2Br)o1	-27	·	·	1	-24*	1
O=C(N[C@@H]1CC[C@@H](CCn2cc(-c3ccccn3)nn2)O[C@H]1CO)c1ccccc1	-11	·	6[16.7 µM]	7	-1	-3
SMILES	PGC1a acetyl inh	FN deposit inh	HIV Env fusion	PglD inh	rRNA inh HTS	DENV2 CPE
O=C(Nc1ccc2c(c1)[C@@H]1C[C@H](CC(=O)N3CCCCC3)O[C@H](CO)[C@@H]1O2)C1CCC1	-3	-2	-1[16.7 µM]	1	1	19
CC(=O)N1[C@@H](CO)[C@@H](c2ccc(-c3ccccc3)cc2)[C@@H]1CNC(=O)C1CC1	4	13	·	-1	-3	-2
CCN(CC(=O)Nc1ccc(OC)cc1)C(=O)CSCc1c(C)noc1C	4	-6	·	-2	15	74*
Nc1ccccc1C(O)(Cc1ccccc1)c1ccccc1 (stereo not given)	-36	-2	6	-1	-16	36*
C[C@H](CO)N1C[C@H](C)[C@@H](CN(C)Cc2ccc(C(=O)O)cc2)OCCCC[C@H](C)Oc2ccc(NS(C)(=O)=O)cc2C1=O	5	·	-15[16.7 µM]	0	5	-18
Cc1ccc(S(=O)(=O)N(CC(=O)NC2CC2)c2ccc(C)c(Cl)c2)cc1	7	0	-21	-1	-10	-1
COCC(=O)N1[C@H](CO)[C@H](c2ccccc2-c2ccccc2)[C@@H]1C#N	-6	-7	·	·	5	45*
CSc1nc2ccc(NS(=O)(=O)c3ccccc3F)cc2s1	·	7	·	·	-23	0
Cc1noc(C)c1NC(=O)N(C)C[C@H]1Oc2c(NC(=O)c3ccc(-c4nccs4)cc3)cccc2C(=O)N([C@H](C)CO)C[C@H]1C	-1	3	·	1	0	9
CC1(C)CC(N2CCCCC2)=CC(=[N+]2CCCCC2)C1	-2	4	35	-3	-37*	6
COc1ccccc1/C=C/CN1CCCC(CCC(=O)NCc2ccc(F)c(F)c2)C1 (stereo not given)	-1	-5	63*	·	2	?
CC(C)(C)c1cc(CN2CCN(CCO)CC2)cc(C(C)(C)C)c1O	-28	6	24	-5	·	·
CC(C)NC(=O)Nc1ccc2c(c1)C(=O)N([C@@H](C)CO)C[C@@H](C)[C@H](CN(C)Cc1ccc(C(F)(F)F)cc1)O2	6	·	·	-1	3	9
O=C(NC1CCCC1)N1CC2(C1)[C@H](c1ccccc1)[C@@H](CO)N2S(=O)(=O)Cc1ccccc1	-1	-2	·	·	-1	-4
Cn1c(SCC(=O)Nc2ccc(F)cc2)nnc1-c1cccnc1	-2	-1	3	4	6	22*
